The target of the first data set is T1, Urotensin-2 receptor (Homo sapiens, UniProt Q9UKP6).
T1 sequence (Q9UKP6 whole entry): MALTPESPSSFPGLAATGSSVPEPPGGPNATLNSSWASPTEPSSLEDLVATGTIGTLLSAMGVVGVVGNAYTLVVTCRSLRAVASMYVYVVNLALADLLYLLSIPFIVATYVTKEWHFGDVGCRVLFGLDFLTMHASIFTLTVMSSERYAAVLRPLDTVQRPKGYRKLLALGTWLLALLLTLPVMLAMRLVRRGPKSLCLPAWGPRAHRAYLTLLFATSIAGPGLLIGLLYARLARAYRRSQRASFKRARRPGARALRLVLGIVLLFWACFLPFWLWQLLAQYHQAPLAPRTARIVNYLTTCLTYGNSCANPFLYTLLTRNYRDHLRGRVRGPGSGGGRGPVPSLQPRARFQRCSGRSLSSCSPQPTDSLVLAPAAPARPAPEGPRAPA
As to the kind of experiment: Displacement of europium-labeled urotensin-2 from human recombinant urotensin-2 receptor expressed in HEK293 cell membranes after 90 mins by filtration based time resolved fluorometric assay.
Conditions: not given
The method, boiled down:
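Competitive binding against Eu-labeled U-II on membranes of HEK293 cells expressing human UT receptor, read by time-resolved fluorometry. IC50 values are means of at least two measurements.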
CYP3A4, sequence (P08684 whole entry): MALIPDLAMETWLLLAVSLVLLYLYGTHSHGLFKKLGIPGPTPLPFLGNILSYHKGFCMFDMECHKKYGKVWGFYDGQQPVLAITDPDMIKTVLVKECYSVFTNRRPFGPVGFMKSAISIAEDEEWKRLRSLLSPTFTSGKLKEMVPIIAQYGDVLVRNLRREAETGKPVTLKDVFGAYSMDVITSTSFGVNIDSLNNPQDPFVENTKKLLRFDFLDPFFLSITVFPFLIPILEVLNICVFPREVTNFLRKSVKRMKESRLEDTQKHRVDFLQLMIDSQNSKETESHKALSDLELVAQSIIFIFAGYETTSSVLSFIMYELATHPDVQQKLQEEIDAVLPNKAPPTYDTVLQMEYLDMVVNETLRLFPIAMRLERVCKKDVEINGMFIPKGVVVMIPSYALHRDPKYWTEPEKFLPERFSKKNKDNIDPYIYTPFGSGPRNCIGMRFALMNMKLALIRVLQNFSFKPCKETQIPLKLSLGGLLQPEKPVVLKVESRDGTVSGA
With `O=C(NC1CCN(Cc2ccc(OC3CCNCC3)c(Br)c2)CC1)c1cc2cc(Cl)ccc2s1`, the IC50 is 0.051 µM.
Regarding `N#Cc1ccc2cc(C(=O)NC3CCN(Cc4ccc(OC5CCNCC5)c(Br)c4)CC3)sc2c1`, the IC50 was 0.08 µM.
As to `Cc1ccc(-c2ccc3cc(C(=O)NC4CCN(Cc5ccc(OC6CCNCC6)c(Br)c5)CC4)sc3c2)cc1`, the IC50 was determined as 0.14 µM.
`O=C(NC1CCN(Cc2ccc(OC3CCNCC3)c(Br)c2)CC1)c1cc2cc(C(F)(F)F)ccc2s1`: the IC50 is 0.1 µM.
With `O=C(NC1CCN(Cc2ccc(OC3CCNCC3)c(Br)c2)CC1)c1cc2ccc(-c3ccc(Cl)cc3)cc2s1`, the IC50 was found to be 0.14 µM.
`COc1ccccc1-c1ccc2cc(C(=O)NC3CCN(Cc4ccc(OC5CCNCC5)c(Br)c4)CC3)sc2c1`: the IC50 turned out to be 0.56 µM.
For `O=C(NC1CCN(Cc2ccc(OC3CCNCC3)c(Br)c2)CC1)c1cc2cc(Br)ccc2s1`, the IC50 was 0.086 µM.
Still for that read-out and setting: under `O=C(NC1CCN(Cc2ccc(OC3CCNCC3)c(Br)c2)CC1)c1cnccn1` stands 0.61 µM; under `O=C(NC1CCN(Cc2ccc(OC3CCNCC3)c(Br)c2)CC1)c1cc2cc(F)ccc2s1`, 0.053 µM; under `O=C(NC1CCN(Cc2ccc(OC3CCNCC3)c(Br)c2)CC1)c1cc2ccccc2s1`, 0.063 µM.
The same measure, in the same setting: under `O=C(NC1CCN(Cc2ccc(OC3CCNCC3)c(Br)c2)CC1)c1cscn1` stands 0.97 µM; under `O=C(NC1CCN(Cc2ccc(OC3CCNCC3)c(Br)c2)CC1)c1ccco1`, 0.77 µM; under `O=C(NC1CCN(Cc2ccc(OC3CCNCC3)c(Br)c2)CC1)c1cc2cc(-c3ccccc3)ccc2s1`, 0.31 µM.
In the case of `COc1ccc2sc(C(=O)NC3CCN(Cc4ccc(OC5CCNCC5)c(Br)c4)CC3)cc2c1`, the IC50 stood at 0.1 µM.
For `O=C(NC1CCN(Cc2ccc(OC3CCNCC3)c(Br)c2)CC1)c1ccccn1`, the IC50 stood at 0.12 µM.
As to `Cc1ccc2sc(C(=O)NC3CCN(Cc4ccc(OC5CCNCC5)c(Br)c4)CC3)cc2c1`, the IC50 was 0.074 µM.
In the case of `COc1ccc(-c2ccc3cc(C(=O)NC4CCN(Cc5ccc(OC6CCNCC6)c(Br)c5)CC4)sc3c2)cc1`, the IC50 worked out at 0.049 µM.
As for `O=C(NC1CCN(Cc2ccc(OC3CCNCC3)c(Br)c2)CC1)c1ccno1`, the IC50 was determined as 0.34 µM.
Consider `O=C(NC1CCN(Cc2ccc(OC3CCNCC3)c(Br)c2)CC1)c1cc2cc([N+](=O)[O-])ccc2s1`, for which the IC50 was determined as 0.049 µM.
As for `N#Cc1ccc2sc(C(=O)NC3CCN(Cc4ccc(OC5CCNCC5)c(Br)c4)CC3)cc2c1`, the 50% inhibitory concentration (IC50) is 0.025 µM.
`O=C(NC1CCN(Cc2ccc(OC3CCNCC3)c(Br)c2)CC1)c1cc2ccc(-c3ccc(F)cc3)cc2s1`: the IC50 was 0.074 µM.
With `O=C(NC1CCN(Cc2ccc(OC3CCNCC3)c(Br)c2)CC1)c1cc2ccc(-c3ccccc3)cc2s1`, the IC50 stood at 0.09 µM.
With `O=C(NC1CCN(Cc2ccc(OC3CCNCC3)c(Br)c2)CC1)c1cccs1`, the IC50 amounted to 0.13 µM.
Turning to `CCc1ccc2sc(C(=O)NC3CCN(Cc4ccc(OC5CCNCC5)c(Br)c4)CC3)cc2c1`, the IC50 was 0.18 µM.
As for `COc1cccc(-c2ccc3cc(C(=O)NC4CCN(Cc5ccc(OC6CCNCC6)c(Br)c5)CC4)sc3c2)c1`, the IC50 is 0.087 µM.

The target of a further data set is CYP2D6 (Homo sapiens, UniProt P10635). In words: Inhibition of CYP2D6 (unknown origin) at 10 uM. In kind it is ADME.
CYP2D6, sequence (P10635 whole entry): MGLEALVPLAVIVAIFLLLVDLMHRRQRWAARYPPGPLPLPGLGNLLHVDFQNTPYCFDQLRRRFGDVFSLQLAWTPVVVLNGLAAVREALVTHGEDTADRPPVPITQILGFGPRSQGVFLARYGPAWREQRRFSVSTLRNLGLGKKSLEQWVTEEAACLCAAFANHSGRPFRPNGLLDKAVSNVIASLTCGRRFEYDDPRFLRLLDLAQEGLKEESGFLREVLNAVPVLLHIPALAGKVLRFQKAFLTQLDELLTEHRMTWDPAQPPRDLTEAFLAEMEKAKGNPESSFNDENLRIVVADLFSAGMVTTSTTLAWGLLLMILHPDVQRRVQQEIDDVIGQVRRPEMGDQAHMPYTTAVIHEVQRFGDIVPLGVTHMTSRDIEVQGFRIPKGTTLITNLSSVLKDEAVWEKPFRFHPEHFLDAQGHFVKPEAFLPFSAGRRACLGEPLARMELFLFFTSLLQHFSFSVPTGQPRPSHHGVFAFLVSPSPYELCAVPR
Conditions: not given
The compound `N#Cc1ccc2sc(C(=O)NC3CCN(Cc4ccc(OC5CCNCC5)c(Br)c4)CC3)cc2c1` gave an inhibition at 10 µM of 55%.

System in the next data set: not listed separately
In words: Metabolic stability in rat liver microsomes after 30 mins. The conditions noted are these: read-out: Stability. In kind it is ADME.
In the case of `N#Cc1ccc2sc(C(=O)NC3CCN(Cc4ccc(OC5CCNCC5)c(Br)c4)CC3)cc2c1`, the remaining at 0.5 h is 74%.

Another data set concerns the target CYP3A4 (Homo sapiens, UniProt P08684). In words: Inhibition of CYP3A4 (unknown origin) at 10 uM. It counts as ADME.
Conditions: not given
In turn, `N#Cc1ccc2sc(C(=O)NC3CCN(Cc4ccc(OC5CCNCC5)c(Br)c4)CC3)cc2c1` yielded an inhibition at 10 µM of 75%.

System in another data set: not listed separately
In words: Metabolic stability in human liver microsomes after 30 mins. The conditions noted are these: read-out: Stability. It counts as ADME.
Regarding `N#Cc1ccc2sc(C(=O)NC3CCN(Cc4ccc(OC5CCNCC5)c(Br)c4)CC3)cc2c1`, the remaining at 0.5 h worked out at 85%.
